ROMK mod – human ROMK K+ channel modulation, primary screen; P48048; Tet-inducible ROMK, thallium flux fluorescence; actives lie on both sides; B-score at 10 µM; actives 2% (n = 130,000);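 active = signal ratio slope over the read window, or its plate-corrected B-score, at least 3 SD from the plate mean, either direction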;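 also: B-score of the F/F0 ratio slope over 7 to 12 s after thallium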
Target sequence (P48048 whole entry, looked up): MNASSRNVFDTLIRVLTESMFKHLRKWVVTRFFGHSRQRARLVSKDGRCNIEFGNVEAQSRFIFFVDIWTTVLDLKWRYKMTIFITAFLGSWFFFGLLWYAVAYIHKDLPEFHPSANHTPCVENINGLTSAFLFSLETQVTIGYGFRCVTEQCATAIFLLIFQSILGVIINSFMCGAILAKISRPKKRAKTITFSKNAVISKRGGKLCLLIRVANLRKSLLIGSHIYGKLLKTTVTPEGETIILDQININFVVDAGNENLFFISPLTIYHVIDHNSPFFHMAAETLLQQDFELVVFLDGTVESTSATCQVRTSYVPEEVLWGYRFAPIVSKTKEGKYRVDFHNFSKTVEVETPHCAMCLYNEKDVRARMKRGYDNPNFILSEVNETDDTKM
Calb biofilm kill – mixtures killing C. albicans biofilm; C. albicans biofilm persisters + clotrimazole, fluorescence viability; primary screen in compound mixtures of four per well; inhibition, % at 7.6 µM; actives 0.02% (n = 120,000);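 active = inhibition above 30.3% in the primary screen of four-compound pools, then above 30% when the compound was retested; inconclusive = passed the primary limit but could not be retested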;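 also: compounds exposed to preformed 24 h biofilms for 48 h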
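Incubation: 24 h biofilm formation, then 48 h compound exposure, 37 °C | Material: C. albicans biofilms | Buffer or medium: RPMI/MOPS medium, pH 7.0 | Measured by: 2-h Alamar Blue fluorescence, 535/590 nm excitation/emission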
Pf gametocyte – inhibitors of late stage P. falciparum gametocyte viability. P. falciparum stage V gametocytes, ATP luminescence, 24 h. actives 0.065% (n = 150,000). inhibition, % at 10.9 µM. AID 743093;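 active = inhibition above the mean plus 3 SD of compounds within the control limits, set per campaign, cut at about 38% in these data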
ROMK hit retest – confirmation of human ROMK potassium channel modulators; shares compounds with ROMK mod; ROMK thallium flux, fluorescence ratio; stronger effect = lower value; normalized thallium flux (F/F0 slope) at 10 µM; actives 54% (n = 3,000);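 active = Flux at 10 µM at least 3 SD below or above vehicle control mean in one or both replicates; inconclusive = no clear call, values can overlap the other calls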
Hits are given with their value. Shown is part of a subset that was picked to be rich in hits.

Results for CCCNc1nc(Cl)nc(NC(C)(C)C)n1 ?
ROMK mod: -3.8; Calb biofilm kill: inactive; Pf gametocyte: inactive; ROMK hit retest: 0.053

Results for CCN(CC)S(=O)(=O)c1ccc(OC)c(NC(=O)c2cc(=O)[nH]c3ccccc23)c1 ?
ROMK mod: inactive; Calb biofilm kill: inactive

Results for CCOc1ccc(C(=O)C(CCC(CN(C)C)C(=O)c2ccc(OCC)cc2)CN(C)C)cc1 (stereo not drawn) ?
Calb biofilm kill: inactive; Pf gametocyte: inactive

What do the screens show for `COC(=O)C1CCN(S(=O)(=O)c2ccc(OC)cc2)CC1`?
ROMK mod: inactive; Pf gametocyte: inactive

What do the screens show for `COc1cccc(Oc2nnnn2-c2ccccc2)c1`?
ROMK mod: inactive; Pf gametocyte: inactive

What do the screens show for `Cc1ccccc1C1CCCN(Cc2nc(CC3CC3)no2)C1` (stereo not drawn)?
ROMK mod: inactive; Calb biofilm kill: inactive; Pf gametocyte: inactive

How did CCCCn1c(SCC(=O)Nc2cc(C)on2)nnc1-c1ccco1 do in these assays?
ROMK mod: 3.2; ROMK hit retest: inactive

What do the screens show for `Cc1ccc(S(=O)(=O)NC(CC(=O)NCc2ccco2)c2ccco2)cc1` (stereo not drawn)?
ROMK mod: 2.8; Pf gametocyte: inactive; ROMK hit retest: inconclusive

Results for O=C(Nc1ccc(F)cc1)c1ccccc1F ?
ROMK mod: inactive; Pf gametocyte: inactive

How did O=C(CSc1nc2ccccc2s1)NCc1ccc2c(c1)OCO2 do in these assays?
Calb biofilm kill: inactive; Pf gametocyte: inactive

How did COc1ccccc1C1CCN(C(=O)c2cccs2)CC1 do in these assays?
ROMK mod: inactive; Calb biofilm kill: inactive; Pf gametocyte: inactive

What do the screens show for `CCn1c(=O)cc(SCC(=O)NCc2ccco2)c2ccccc21`?
ROMK mod: 3.5; ROMK hit retest: inactive

How did NC(=O)C1CCN(C2=C(Cl)C(=O)c3ccccc3C2=O)CC1 do in these assays?
Pf gametocyte: inactive; ROMK hit retest: 0.053

What do the screens show for `CCN(CC)C(=O)CSC(Nc1ccc(F)cc1)=C(C#N)C#N`?
Calb biofilm kill: inactive; Pf gametocyte: inactive; ROMK hit retest: 0.059

How did Cc1ccc(C2=N/C(=C\c3c(C)nn(-c4ccccc4)c3N3CCCC3)C(=O)O2)cc1 do in these assays?
ROMK mod: inactive; Calb biofilm kill: inactive; Pf gametocyte: inactive

How did CCCCN=CC1=C(O)CC(c2ccccc2)CC1=O (stereo not drawn) do in these assays?
ROMK mod: inactive; Calb biofilm kill: inactive; Pf gametocyte: inactive

Results for Cc1ccc(C(C)C)c(OCc2nn(CC(=O)c3ccc(OC(F)F)cc3)c3[n+]2CCCCC3)c1 ?
ROMK mod: -4.2; Calb biofilm kill: inactive; ROMK hit retest: 0.055

What do the screens show for `COc1ccc(S(=O)(=O)Nc2nc3ccccc3nc2Nc2ccc3c(c2)OCO3)cc1`?
ROMK mod: inactive; Calb biofilm kill: inactive

Results for COc1ccc(NC(=S)NNc2ccc([N+](=O)[O-])cc2S(=O)(=O)Nc2ccc(C)cc2C)cc1 ?
ROMK mod: inactive; Calb biofilm kill: inactive; Pf gametocyte: inactive

Results for Cc1cccc(N=Cc2[nH]c3ccc(Br)c(Cl)c3c2O)c1 ?
ROMK mod: inactive; Calb biofilm kill: inactive; Pf gametocyte: inactive

How did COc1cc(-c2nc(CN3CCN(c4ncccn4)CC3)c(C)o2)ccc1F do in these assays?
ROMK mod: inactive; Calb biofilm kill: inactive; Pf gametocyte: inactive

Results for O=c1c2ccccc2nc2n1C(CSCc1ccc(Cl)cc1)CS2 (stereo not drawn) ?
Pf gametocyte: inactive; ROMK hit retest: 0.066

Results for COc1cccc(C2=NOC(C(=O)NCc3ccco3)C2)c1 (stereo not drawn) ?
ROMK mod: 5; ROMK hit retest: inactive

Results for O=S(=O)(Nc1ccc(Cl)cn1)c1ccc(F)cc1 ?
Pf gametocyte: inactive

What do the screens show for `CCCNC(=O)CSc1nnc(-c2ccccc2Br)n1-c1cccc(C(F)(F)F)c1`?
Calb biofilm kill: inactive; Pf gametocyte: inactive

Results for COCCOC(=O)c1c(NC(=O)CN2CCOCC2)sc(C(N)=O)c1C ?
Pf gametocyte: inactive

How did CC1(C)C(=O)Nc2ccccc2N1C(=O)COc1cccnc1[N+](=O)[O-] do in these assays?
ROMK mod: inactive; Calb biofilm kill: inactive

How did COC(=O)/C=C1\SC(=NC(=O)c2cccc(Cl)c2)NC1=O do in these assays?
Pf gametocyte: inactive; ROMK hit retest: 0.052

How did Cc1ccccc1-n1c(C)nnc1SCC(=O)N1CC(=O)Nc2ccccc21 do in these assays?
ROMK mod: inactive; Pf gametocyte: inactive

How did Cc1cccc(OCC(=O)O/N=C(\N)c2ccc(Br)cc2)c1 do in these assays?
ROMK mod: inactive; Calb biofilm kill: inactive; Pf gametocyte: inactive

How did NNC(=S)Nc1ccc(S(=O)(=O)N2CCCCC2)cc1 do in these assays?
ROMK mod: inactive; Calb biofilm kill: inactive; Pf gametocyte: inactive

Results for C/C(=N\NC(=O)COc1ccc(C)cc1Br)c1cc([N+](=O)[O-])cs1 ?
ROMK mod: inactive; Calb biofilm kill: inactive

How did COc1ccccc1CN1C[C@@H]2C[C@@H](C3=Cc4cc(Cl)ccc4OC3)N3CCC[C@@]23C1=O do in these assays?
ROMK mod: -3.2; Calb biofilm kill: inactive; Pf gametocyte: inactive; ROMK hit retest: 0.065

How did COc1ccc(C(=O)c2no[n+]([O-])c2C(=O)c2ccc(OC)cc2)cc1 do in these assays?
Pf gametocyte: inactive; ROMK hit retest: inconclusive

What do the screens show for `O=C(O)CC1(CC(=O)NCc2ccncc2)CCCCC1`?
Calb biofilm kill: inactive; Pf gametocyte: inactive

Results for Cc1ccc(S(=O)(=O)NC2=NCN(Cc3cccnc3)CN2)cc1 ?
ROMK mod: inactive; Pf gametocyte: inactive

What do the screens show for `O=C(CSc1nnc(COc2ccccc2)o1)N1CCOCC1`?
ROMK mod: inactive; Calb biofilm kill: inactive; Pf gametocyte: inactive

Results for Cc1nc2c(C)cccn2c1/C(O)=C1\C(=O)C(=O)N(CCN(C)C)C1c1cccs1 (stereo not drawn) ?
Pf gametocyte: inactive

What do the screens show for `C=C(c1ccc(OC)cc1)c1ccc(OC)cc1`?
ROMK mod: 1.9; ROMK hit retest: inactive

What do the screens show for `CCn1c(=O)cc(SCC(=O)NCc2ccc(C)o2)c2ccccc21`?
ROMK mod: inactive

How did Cc1ccc(N/C(=N/S(=O)(=O)c2cccs2)c2ccccc2)c(C)c1 do in these assays?
Calb biofilm kill: inactive; Pf gametocyte: inactive

What do the screens show for `CC1CCCC(C)N1C(=O)Cn1cnc2cc([N+](=O)[O-])ccc2c1=O` (stereo not drawn)?
ROMK mod: inactive; Calb biofilm kill: inactive; Pf gametocyte: inactive

What do the screens show for `Cc1nn(-c2ccccc2)c(N2CCCC2)c1/C=C1\N=C(c2ccc(F)cc2)OC1=O`?
ROMK mod: -1.5; Calb biofilm kill: inactive; Pf gametocyte: inactive; ROMK hit retest: 0.066

How did CCCOc1ccc(NC(=O)CC2C(=O)N(C)C(=S)N2Cc2cccs2)cc1 (stereo not drawn) do in these assays?
Calb biofilm kill: inactive

Results for N#C/C(=C\c1c[nH]c2ccccc12)C(=O)NC1CCCC1 ?
Pf gametocyte: inactive
